Results taken from ChEMBL document CHEMBL2331331 (J Med Chem, 2013).
Calls of active or inactive are those of the source. No cut-off for these calls is given here.

Experiments:
[1] = target: Mast/stem cell growth factor receptor Kit (Homo sapiens, UniProt P10721); test: Inhibition of c-Kit (unknown origin)
Jurkat = test: Cytotoxicity against human Jurkat cells assessed as growth inhibition after 72 hrs by MTT assay
Aurora kinase A = Aurora kinase A (Homo sapiens, UniProt O14965); test: Inhibition of aurora-A (unknown origin)
Chain of Aurora kinase A (O14965 whole entry): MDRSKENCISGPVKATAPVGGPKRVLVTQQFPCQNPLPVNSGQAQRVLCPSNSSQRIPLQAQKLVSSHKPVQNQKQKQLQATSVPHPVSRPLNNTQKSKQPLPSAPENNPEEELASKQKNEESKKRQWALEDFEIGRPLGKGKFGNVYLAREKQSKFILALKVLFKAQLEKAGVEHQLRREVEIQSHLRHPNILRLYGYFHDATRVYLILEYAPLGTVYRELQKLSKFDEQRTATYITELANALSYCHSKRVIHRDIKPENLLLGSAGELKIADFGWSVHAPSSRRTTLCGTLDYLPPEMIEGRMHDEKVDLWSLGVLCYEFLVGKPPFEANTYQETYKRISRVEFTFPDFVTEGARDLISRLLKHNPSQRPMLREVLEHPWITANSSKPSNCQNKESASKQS

[2] = target: Receptor tyrosine-protein kinase erbB-4 (Homo sapiens, UniProt Q15303); test: Inhibition of ERBB4 (unknown origin)
Chain of Receptor tyrosine-protein kinase erbB-4 (Q15303 whole entry): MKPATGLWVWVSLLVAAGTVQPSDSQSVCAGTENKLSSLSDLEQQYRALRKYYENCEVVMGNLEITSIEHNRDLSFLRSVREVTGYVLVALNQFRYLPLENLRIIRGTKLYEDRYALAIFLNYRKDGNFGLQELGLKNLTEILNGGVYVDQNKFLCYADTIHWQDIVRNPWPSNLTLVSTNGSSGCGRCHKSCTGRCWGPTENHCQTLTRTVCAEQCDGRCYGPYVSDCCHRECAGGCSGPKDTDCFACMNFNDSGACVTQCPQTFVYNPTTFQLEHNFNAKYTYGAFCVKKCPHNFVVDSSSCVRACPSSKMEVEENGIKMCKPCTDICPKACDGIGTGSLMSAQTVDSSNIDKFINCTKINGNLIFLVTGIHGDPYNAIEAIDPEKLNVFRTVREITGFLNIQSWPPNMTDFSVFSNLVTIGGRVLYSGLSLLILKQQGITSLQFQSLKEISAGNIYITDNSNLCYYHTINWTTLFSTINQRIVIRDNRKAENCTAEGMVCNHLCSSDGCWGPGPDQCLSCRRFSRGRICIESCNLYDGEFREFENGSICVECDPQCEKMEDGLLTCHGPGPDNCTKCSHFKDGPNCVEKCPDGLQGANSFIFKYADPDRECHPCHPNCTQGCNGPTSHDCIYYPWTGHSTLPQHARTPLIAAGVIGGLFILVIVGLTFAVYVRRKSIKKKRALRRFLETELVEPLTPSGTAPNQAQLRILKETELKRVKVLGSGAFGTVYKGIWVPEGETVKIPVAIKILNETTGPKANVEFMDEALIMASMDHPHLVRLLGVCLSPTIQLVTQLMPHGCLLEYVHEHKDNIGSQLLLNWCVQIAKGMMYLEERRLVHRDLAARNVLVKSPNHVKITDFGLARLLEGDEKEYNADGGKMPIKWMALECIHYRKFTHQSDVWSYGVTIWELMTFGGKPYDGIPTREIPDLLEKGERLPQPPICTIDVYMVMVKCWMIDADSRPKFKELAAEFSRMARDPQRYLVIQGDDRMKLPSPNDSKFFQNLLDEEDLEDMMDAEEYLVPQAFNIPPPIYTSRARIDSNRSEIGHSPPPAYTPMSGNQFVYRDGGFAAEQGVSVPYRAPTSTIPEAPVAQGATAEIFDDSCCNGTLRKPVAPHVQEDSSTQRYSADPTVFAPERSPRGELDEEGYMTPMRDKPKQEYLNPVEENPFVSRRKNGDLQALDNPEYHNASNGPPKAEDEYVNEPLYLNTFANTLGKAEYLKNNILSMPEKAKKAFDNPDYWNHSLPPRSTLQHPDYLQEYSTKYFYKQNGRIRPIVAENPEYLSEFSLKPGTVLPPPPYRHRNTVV

MV4-11 = test: Antitumor activity against FLT3-ITD-positive human MV4-11 cells xenografted in NOD-SCID mouse assessed as tumor growth inhibition at 3 mg/kg/day, po administered 18 days measured every 3 days for 18 days; format: functional, organism-based
Procedure, shortened: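 NOD-SCID mice (5–6 weeks) implanted sc with 1 × 10⁸/mL MV4-11 cells (100 μL) in serum-free medium. Grouped at 300–500 mm³, six per group, then dosed orally once daily for 18 days. Vehicle was 12.5% castor oil, 12.5% ethanol, 75% water. Tumor volume = long × short²/2, measured every 3 d.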

[3] = target: Serine/threonine-protein kinase/endoribonuclease IRE1 (Homo sapiens, UniProt O75460); test: Inhibition of ERN1 (unknown origin)
Chain of Serine/threonine-protein kinase/endoribonuclease IRE1 (O75460 whole entry): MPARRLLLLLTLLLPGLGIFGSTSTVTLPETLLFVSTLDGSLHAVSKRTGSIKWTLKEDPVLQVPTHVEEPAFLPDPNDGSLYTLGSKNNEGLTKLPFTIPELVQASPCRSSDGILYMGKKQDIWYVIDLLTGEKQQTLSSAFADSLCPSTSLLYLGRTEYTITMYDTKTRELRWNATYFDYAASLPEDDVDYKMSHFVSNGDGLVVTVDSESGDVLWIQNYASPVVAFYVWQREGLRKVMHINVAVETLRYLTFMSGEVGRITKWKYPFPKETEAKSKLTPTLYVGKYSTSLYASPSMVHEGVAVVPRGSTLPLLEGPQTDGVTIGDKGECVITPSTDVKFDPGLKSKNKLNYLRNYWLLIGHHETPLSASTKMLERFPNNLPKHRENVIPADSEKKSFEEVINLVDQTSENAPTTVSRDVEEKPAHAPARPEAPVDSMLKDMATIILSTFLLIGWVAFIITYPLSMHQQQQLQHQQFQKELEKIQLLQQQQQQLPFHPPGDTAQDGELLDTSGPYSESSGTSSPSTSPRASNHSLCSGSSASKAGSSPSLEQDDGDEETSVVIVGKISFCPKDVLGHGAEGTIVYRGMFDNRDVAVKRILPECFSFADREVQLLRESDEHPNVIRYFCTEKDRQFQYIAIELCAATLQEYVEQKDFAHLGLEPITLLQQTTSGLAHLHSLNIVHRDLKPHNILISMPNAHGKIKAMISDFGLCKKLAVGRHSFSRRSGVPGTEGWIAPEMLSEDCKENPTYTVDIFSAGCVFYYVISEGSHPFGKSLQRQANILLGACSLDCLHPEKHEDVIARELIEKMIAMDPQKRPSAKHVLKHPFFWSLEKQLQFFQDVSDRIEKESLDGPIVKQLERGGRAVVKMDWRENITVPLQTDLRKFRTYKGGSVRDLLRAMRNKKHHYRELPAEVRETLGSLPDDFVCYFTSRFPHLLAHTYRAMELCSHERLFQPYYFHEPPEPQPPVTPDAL

[4] = target: Serine/threonine-protein kinase pim-1 (Homo sapiens, UniProt P11309); test: Inhibition of Pim-1 (unknown origin)
Chain of Serine/threonine-protein kinase pim-1 (P11309 whole entry): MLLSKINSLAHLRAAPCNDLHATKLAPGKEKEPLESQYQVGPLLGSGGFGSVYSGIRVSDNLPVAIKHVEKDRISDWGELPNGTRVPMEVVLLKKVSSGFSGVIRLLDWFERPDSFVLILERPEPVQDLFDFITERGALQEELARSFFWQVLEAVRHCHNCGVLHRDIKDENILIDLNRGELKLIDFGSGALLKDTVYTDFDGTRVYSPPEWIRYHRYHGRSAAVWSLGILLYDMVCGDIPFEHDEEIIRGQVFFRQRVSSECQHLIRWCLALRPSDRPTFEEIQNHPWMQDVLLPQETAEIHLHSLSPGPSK

Chain of Mast/stem cell growth factor receptor Kit (P10721 whole entry): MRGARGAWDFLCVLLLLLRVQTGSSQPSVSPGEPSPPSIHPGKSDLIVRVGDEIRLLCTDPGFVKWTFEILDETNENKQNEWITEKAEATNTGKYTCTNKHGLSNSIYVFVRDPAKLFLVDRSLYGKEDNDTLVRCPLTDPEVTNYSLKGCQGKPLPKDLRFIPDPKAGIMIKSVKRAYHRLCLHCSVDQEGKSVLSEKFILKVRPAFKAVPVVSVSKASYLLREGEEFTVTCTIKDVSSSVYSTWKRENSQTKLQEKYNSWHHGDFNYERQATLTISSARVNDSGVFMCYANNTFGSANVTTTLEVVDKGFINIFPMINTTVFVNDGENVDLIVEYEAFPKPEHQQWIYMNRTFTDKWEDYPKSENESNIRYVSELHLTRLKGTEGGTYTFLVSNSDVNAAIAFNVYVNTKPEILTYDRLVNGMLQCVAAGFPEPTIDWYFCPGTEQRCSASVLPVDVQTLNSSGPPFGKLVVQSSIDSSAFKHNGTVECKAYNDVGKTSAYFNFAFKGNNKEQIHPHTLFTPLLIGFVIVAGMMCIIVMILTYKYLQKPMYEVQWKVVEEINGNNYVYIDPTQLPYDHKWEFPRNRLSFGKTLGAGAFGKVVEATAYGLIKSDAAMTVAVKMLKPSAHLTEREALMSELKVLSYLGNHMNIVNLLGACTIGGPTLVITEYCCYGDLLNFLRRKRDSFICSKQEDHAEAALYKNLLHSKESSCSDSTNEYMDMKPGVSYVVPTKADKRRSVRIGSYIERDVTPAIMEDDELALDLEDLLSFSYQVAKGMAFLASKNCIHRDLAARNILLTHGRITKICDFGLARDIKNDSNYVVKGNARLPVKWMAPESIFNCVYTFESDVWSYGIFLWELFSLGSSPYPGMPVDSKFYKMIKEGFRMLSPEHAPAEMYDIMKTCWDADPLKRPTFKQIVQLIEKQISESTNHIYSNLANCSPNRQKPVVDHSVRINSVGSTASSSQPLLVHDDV

IC50 [1]: 0.507 µM
IC50 (Aurora kinase A): > 10 µM
IC50 [2]: > 10 µM
IC50 [3]: > 10 µM
IC50 [4]: > 10 µM
SMILES: O=C(Nc1ccc(Oc2ncnc3[nH]ncc23)cc1)Nc1ccc(Cl)c(C(F)(F)F)c1
IC50 (Jurkat): 8.72 µM
TGI (MV4-11): Active
